From ChEMBL document CHEMBL1127441, “Design, synthesis, and neurochemical evaluation of 2-amino-5-(alkoxycarbonyl)-3,4,5,6-tetrahydropyridines and 2-amino-5-(alkoxycarbonyl)-1,4,5,6-tetrahydropyrimidines as M1 muscarinic receptor agonists” (J Med Chem, 1994)

What was measured:
Rattus norvegicus = organism: Rattus norvegicus; experiment: Stimulation of phosphoinositide (PI) metabolism in rat cortex at 100 uM; assay type: functional
Outline: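 Rat cerebral cortex slices cross-chopped at 300 μm, preincubated in oxygenated Krebs-Henseleit buffer at 37 °C. Labeled 30 min with 0.3 mM [3H]inositol and 10 mM LiCl, then 45 min with agonist at 100 μM, or buffer for basal. Stopped with CHCl3/MeOH. Total [3H]inositol phosphates isolated on anion-exchange cartridges and counted. Given as % above basal; mean ± SEM, three independent experiments.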

[1] = molecular target: Muscarinic acetylcholine receptor; experiment: Affinity for muscarinic receptor in rat brain was measured by inhibition of [3H](R)-quinuclidinyl benzilate (QNB) binding; assay type: tissue-based
[2] = molecular target: T1, Muscarinic acetylcholine receptor M1 (Rattus norvegicus, UniProt P08482); experiment: (§1) Affinity for muscarinic receptor M1 in rat brain was measured by inhibition of [3H](R)-quinuclidinyl benzilate (QNB) binding; assay type: tissue-based
T1 sequence (P08482 whole entry): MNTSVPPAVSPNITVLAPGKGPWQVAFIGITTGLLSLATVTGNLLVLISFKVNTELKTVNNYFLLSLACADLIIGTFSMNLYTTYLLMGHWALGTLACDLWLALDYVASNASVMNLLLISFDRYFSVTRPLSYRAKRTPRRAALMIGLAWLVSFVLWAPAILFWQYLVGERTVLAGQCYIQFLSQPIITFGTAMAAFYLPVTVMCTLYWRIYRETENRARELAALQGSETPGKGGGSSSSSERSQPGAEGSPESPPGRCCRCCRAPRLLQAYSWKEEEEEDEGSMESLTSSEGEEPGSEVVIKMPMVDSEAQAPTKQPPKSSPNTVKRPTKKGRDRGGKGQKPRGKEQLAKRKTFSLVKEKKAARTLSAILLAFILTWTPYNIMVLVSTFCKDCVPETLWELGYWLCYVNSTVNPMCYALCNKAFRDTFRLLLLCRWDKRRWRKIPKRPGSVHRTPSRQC
Outline: (§2)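 Competition against 50 pM [3H]-(R)-QNB in rat brain membrane suspension, about 10 pM receptors (4 mg/mL protein), 40 mM Na/K phosphate pH 7.4, varying compound concentrations. Incubation 2.0 h at room temperature, then glass fiber filtration and two cold buffer washes. Nonspecific binding with 1000-fold excess atropine. IC50 from Hill plots; mean ± SEM, three independent experiments in triplicate.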

[3] = molecular target: Muscarinic acetylcholine receptor; experiment: as §1; assay type: tissue-based; outline: as §2

Structure (SMILES) | IC50 [1] [µM] | IC50 [2] [µM] | IC50 [3] [µM] | PI metabolism (Rattus norvegicus) [%]
CC(C)OC(=O)C1CN=CNC1.Cl (stereo unspecified) |  |  |  | 7.2
COC(=O)C1CN=C(N)NC1.Cl (stereo unspecified) | 22 |  |  | 81
COC(=O)C1CN=CNC1.Cl (stereo unspecified) |  |  |  | 110
CCOC(=O)C1CN=CNC1.Cl (stereo unspecified) |  |  |  | 150
C#CCOC(=O)C1CN=CNC1.Cl (stereo unspecified) |  |  |  | 230
COC(=O)C1CCN=C(N)N1.Cl (stereo unspecified) |  |  | 4300 | 
COC(=O)C1CCCC(N)=N1.Cl (stereo unspecified) |  | 250 |  | 8.1
CCCOC(=O)C1CN=CNC1.Cl (stereo unspecified) |  |  |  | 7.1
CC(C)OC(=O)C1CN=C(N)NC1.Cl (stereo unspecified) | 29 |  |  | 23
COC(=O)C1CCCN=C1N.Cl (stereo unspecified) |  | 320 |  | -5.5
C[N+](C)(C)CCOC(N)=O.[Cl-] [CARBACHOL] |  |  |  | 470

Further lines, with some results ahead:

IC50 [1] [µM] | IC50 [2] [µM] | IC50 [3] [µM] | Structure (SMILES) | PI metabolism (Rattus norvegicus) [%]
1.7 |  |  | CCCOC(=O)C1CCC(N)=NC1.Cl (stereo unspecified) | 51
4.3 |  |  | CCOC(=O)C1CCC(N)=NC1.Cl (stereo unspecified) | 31
 | 120 |  | COC(=O)C1CCN=C(N)C1.Cl (stereo unspecified) | 9
31 |  |  | C#CCOC(=O)C1CN=C(N)NC1.Cl (stereo unspecified) | 150
8.2 |  |  | CCOC(=O)C1CN=C(N)NC1.Cl (stereo unspecified) | 28
4.8 |  |  | CCCOC(=O)C1CN=C(N)NC1.Cl (stereo unspecified) | 4.3
10 |  |  | COC(=O)C1CCC(N)=NC1.Cl (stereo unspecified) | 260
2.3 |  |  | C#CCOC(=O)C1CCC(N)=NC1.Cl (stereo unspecified) | 120
